As a reminder, the MIC is the lowest concentration that inhibits growth of the organism. Read a high MIC as a less susceptible organism.

Data set [1] concerns Rattus norvegicus. Nature of the data set: Antihyperglycemic activity in streptozotocin-induced type 2 diabetic Wistar albino rat assessed as reduction in plasma glucose level at 10 mg/kg, po by glucometer. The class given is functional. In short, it runs like this:
(§1)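 Wistar albino rats of either sex, 150–200 g, fasted 16 h. Diabetes induced by nicotinamide 150 mg/kg, then STZ 65 mg/kg in citrate buffer pH 4.5. Glucose confirmed after 48 h. Groups of six. Oral dosing as 0.25% sodium CMC suspension at 10, 30 or 50 mg/kg. Rosiglitazone was the reference. Retro-orbital plasma glucose measured by glucometer before dosing and at 1, 2, 4, 6, 8, 12 and 24 h. Results as mean ± SEM, compared by ANOVA, t-test and Dunnett's test.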

A further data set deals with Penicillium chrysogenum. Nature of the data set: Antifungal activity against Penicillium chrysogenum NCIM 738 after 48 hrs by NCCLS agar well diffusion method. The class given is functional. The conditions noted are these: NCIM 738, 48 h. Put shortly: (§2)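 Spore suspensions in sterile distilled water adjusted to 10⁶ CFU/mL, 0.1 mL spread on potato-dextrose agar. 6 mm wells received 0.1 mL compound in 1% DMSO (final 16–512 µg/mL). Controls: 1% DMSO and ketoconazole (16 µg/mL). Triplicate plates, 48 h at 28 ± 0.2 °C. MIC = lowest concentration completely inhibiting growth.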
A general note: In agar diffusion tests the substance spreads into inoculated agar from a disc or well.

Another data set deals with Candida albicans. Description: Antifungal activity against Candida albicans NCIM 3102 after 48 hrs by NCCLS agar well diffusion method. The class given is functional. The note with it: NCIM 3102, 48 h. Put shortly: as §2
Another data set relates to Pseudomonas aeruginosa. Nature of the data set: Antibacterial activity against Pseudomonas aeruginosa NCIM 2036 after 24 hrs by NCCLS agar well diffusion method. The class given is functional. The conditions noted are these: NCIM 2036, 24 h. In short, it runs like this: (§3)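 Nutrient agar seeded with 0.1 mL bacterial suspension (10⁵ CFU/mL in 0.85% saline). 6 mm wells filled with 0.1 mL compound. Plates in triplicate, 37 ± 0.5 °C for 24 h. MIC = lowest concentration giving complete growth inhibition.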

The subject of data set [2] is Rattus norvegicus. Nature of the data set: Antihyperglycemic activity in streptozotocin-induced type 2 diabetic Wistar albino rat assessed as reduction in plasma glucose level at 50 mg/kg, po by glucometer. The class given is functional. Put shortly: as §1
The test system of a further data set is Bacillus subtilis. Description: Antibacterial activity against Bacillus subtilis NCIM 2063 after 24 hrs by NCCLS agar well diffusion method. The class given is functional. The note with it: NCIM 2063, 24 h. In short, it runs like this:
as §3

The subject of another data set is Bacillus pumilus. Nature of the data set: Antibacterial activity against Bacillus pumilus NCIM 2327 after 24 hrs by NCCLS agar well diffusion method. The class given is functional. The note with it: NCIM 2327, 24 h. In short, it runs like this: as §3
Data set [3] concerns Rattus norvegicus. Nature of the data set: Antihyperglycemic activity in po dosed streptozotocin-induced type 2 diabetic Wistar albino rat assessed as reduction in plasma glucose level by glucometer. The class given is functional, organism-based. In short, it runs like this: as §1
The next data set concerns Staphylococcus aureus. Nature of the data set: Antibacterial activity against Staphylococcus aureus NCIM 2079 after 24 hrs by NCCLS agar well diffusion method. The class given is functional. The note with it: NCIM 2079, 24 h. Put shortly: as §3
The next data set deals with Aspergillus niger. Description: Antifungal activity against Aspergillus niger NCIM 548 after 48 hrs by NCCLS agar well diffusion method. The class given is functional. The conditions noted are these: NCIM 548, 48 h. In short, it runs like this:
as §2

The test system of another data set is Aspergillus oryzae. Description: Antifungal activity against Aspergillus oryzae NCIM 643 after 48 hrs by NCCLS agar well diffusion method. The class given is functional. The conditions noted are these: NCIM 643, 48 h. Put shortly:
as §2

The nature of data set [4]: Toxicity in mouse assessed as changes in vital functions. The class given is organism-based. The note with it: in vivo.
Data set [5] deals with Rattus norvegicus. Nature of the data set: Antihyperglycemic activity in streptozotocin-induced type 2 diabetic Wistar albino rat assessed as reduction in plasma glucose level at 30 mg/kg, po by glucometer. The class given is functional. In short, it runs like this: as §1
The subject of a further data set is Micrococcus luteus. Description: Antibacterial activity against Micrococcus luteus NCIM 2155 after 24 hrs by NCCLS agar well diffusion method. The class given is functional. The note with it: NCIM 2155, 24 h. Put shortly: as §3
A further data set deals with Escherichia coli. Description: Antibacterial activity against Escherichia coli NCIM 2065 after 24 hrs by NCCLS agar well diffusion method. The class given is functional. The note with it: NCIM 2065, 24 h. Put shortly:
as §3

A further data set relates to Artemia salina. Description: Cytotoxicity in brine shrimps larvae assessed as mortality after 24 hrs. The class given is functional. The conditions noted are these: read-out: ED50 (the source's name). In short, it runs like this: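 Artemia salina nauplii hatched 38 h under constant aeration in sterile brine (sea salt 38 g/L, pH 8.5 with 1 N NaOH). Ten nauplii per vial were exposed to a range of compound concentrations at 37 °C for 24 h under incandescent light, alongside vehicle-treated controls. Survivors were counted, % lethality was taken from mean survivors versus control, and ED50 came from probit analysis.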

The next data set relates to Proteus vulgaris. Description: Antibacterial activity against Proteus vulgaris NCIM 2813 after 24 hrs by NCCLS agar well diffusion method. The class given is functional. The note with it: NCIM 2813, 24 h. Put shortly:
as §3

Another data set relates to Klebsiella pneumoniae. Nature of the data set: Antibacterial activity against Klebsiella pneumoniae NCIM 5082 after 24 hrs by NCCLS agar well diffusion method. The class given is functional. The note with it: NCIM 5082, 24 h. Put shortly:
as §3

Values after ≈ are worked out from the molar mass of the structure shown.

As for `O=C1NC(=O)/C(=C/c2ccc(/C=C/C(=O)c3ccc(O)cc3O)cc2)S1`, the Activity in the data set with Rattus norvegicus [1] is 26.86 mg/dL; in the data set with Rattus norvegicus [2], 41.67 mg/dL; in the data set with Rattus norvegicus [3], “Dose-dependent effect”; in the data set on Rattus norvegicus [5], 33.72 mg/dL. Besides, the MIC against Penicillium chrysogenum, with Candida albicans, against Pseudomonas aeruginosa, in the data set with Bacillus subtilis, with Bacillus pumilus and with Staphylococcus aureus was 256 µg/mL (≈ 697 µM) each time. Also, the MIC in the data set with Aspergillus niger is 256 µg/mL (≈ 697 µM); with Aspergillus oryzae it was 256 µg/mL (≈ 697 µM); in the data set with Micrococcus luteus it was 512 µg/mL (≈ 1390 µM); in the data set on Escherichia coli, 256 µg/mL (≈ 697 µM); with Proteus vulgaris it was 256 µg/mL (≈ 697 µM); in the data set with Klebsiella pneumoniae, 256 µg/mL (≈ 697 µM). Also, the MTD in data set [4] is 2000 mg/kg. Besides, in the data set with Artemia salina, the EC50 was 49.2 µg/mL (≈ 134 µM).

Turning to `Nc1ccc(C(=O)/C=C/c2ccc(/C=C3\SC(=O)NC3=O)cc2)cc1`, the Activity with Rattus norvegicus [1] is 21.34 mg/dL; in the data set on Rattus norvegicus [2], 29.87 mg/dL; in the data set with Rattus norvegicus [3], “Dose-dependent effect”; in the data set on Rattus norvegicus [5], 24.72 mg/dL. For the same molecule, the MIC against Penicillium chrysogenum was 256 µg/mL (≈ 731 µM); with Candida albicans, 128 µg/mL (≈ 365 µM); in the data set on Pseudomonas aeruginosa it was 64 µg/mL (≈ 183 µM); with Bacillus subtilis, 128 µg/mL (≈ 365 µM); in the data set on Bacillus pumilus it was 128 µg/mL (≈ 365 µM); with Staphylococcus aureus it was 128 µg/mL (≈ 365 µM). Further, the minimum inhibitory concentration (MIC) against Aspergillus niger stood at 128 µg/mL (≈ 365 µM); with Aspergillus oryzae, 128 µg/mL (≈ 365 µM); with Micrococcus luteus, 256 µg/mL (≈ 731 µM); in the data set with Escherichia coli, 128 µg/mL (≈ 365 µM); against Proteus vulgaris, 256 µg/mL (≈ 731 µM); against Klebsiella pneumoniae it was 128 µg/mL (≈ 365 µM). Moreover, the MTD in data set [4] is 2000 mg/kg. Besides, in the data set with Artemia salina, the EC50 was 28.8 µg/mL (≈ 82.2 µM).

`O=C1NC(=O)/C(=C/c2ccc(/C=C/C(=O)c3ccc4c(c3)Cc3ccccc3-4)cc2)S1`: the Activity with Rattus norvegicus [1] was 39.83 mg/dL; in the data set with Rattus norvegicus [2] it was 52.81 mg/dL; in the data set on Rattus norvegicus [3] it was “Dose-dependent effect”; in the data set on Rattus norvegicus [5], 44.62 mg/dL. Besides, the MIC came out at 512 µg/mL (≈ 1210 µM) in the data set on Penicillium chrysogenum; 256 µg/mL (≈ 604 µM) against Candida albicans; 128 µg/mL (≈ 302 µM) in the data set with Pseudomonas aeruginosa; 256 µg/mL (≈ 604 µM) in the data set with Bacillus subtilis; 256 µg/mL (≈ 604 µM) in the data set with Bacillus pumilus; 256 µg/mL (≈ 604 µM) against Staphylococcus aureus. The MIC came to 256 µg/mL (≈ 604 µM) against Aspergillus niger; 256 µg/mL (≈ 604 µM) in the data set with Aspergillus oryzae; 512 µg/mL (≈ 1210 µM) in the data set on Micrococcus luteus; 128 µg/mL (≈ 302 µM) with Escherichia coli; 512 µg/mL (≈ 1210 µM) against Proteus vulgaris; 256 µg/mL (≈ 604 µM) in the data set on Klebsiella pneumoniae. The MTD in data set [4] came out at 2000 mg/kg. Besides, the EC50 in the data set on Artemia salina was 39.7 µg/mL (≈ 93.6 µM).

`O=C1NC(=O)/C(=C/c2ccc(/C=C/C(=O)c3ccccn3)cc2)S1`: the Activity in the data set on Rattus norvegicus [1] was 22.78 mg/dL; in the data set with Rattus norvegicus [2], 43.72 mg/dL; in the data set on Rattus norvegicus [3], “Dose-dependent effect”; in the data set with Rattus norvegicus [5], 34.68 mg/dL. Further, the minimal inhibitory concentration (MIC) against Penicillium chrysogenum was determined as 128 µg/mL (≈ 381 µM); in the data set on Candida albicans, 64 µg/mL (≈ 190 µM); against Pseudomonas aeruginosa, 128 µg/mL (≈ 381 µM); against Bacillus subtilis, 128 µg/mL (≈ 381 µM); against Bacillus pumilus, 64 µg/mL (≈ 190 µM); against Staphylococcus aureus, 64 µg/mL (≈ 190 µM). Also, the MIC in the data set on Aspergillus niger amounted to 64 µg/mL (≈ 190 µM); against Aspergillus oryzae, 64 µg/mL (≈ 190 µM); with Micrococcus luteus, 32 µg/mL (≈ 95.1 µM); with Escherichia coli, 64 µg/mL (≈ 190 µM); in the data set on Proteus vulgaris it was 64 µg/mL (≈ 190 µM); against Klebsiella pneumoniae, 64 µg/mL (≈ 190 µM). Further, the MTD in [4] is 2000 mg/kg. Also, in the data set on Artemia salina, the EC50 came out at 30.3 µg/mL (≈ 90 µM).

In the case of `O=C1NC(=O)/C(=C/c2ccc(/C=C/C(=O)c3cc(OCc4ccccc4)cc(OCc4ccccc4)c3)cc2)S1`, the Activity was 21.76 mg/dL in the data set on Rattus norvegicus [1], 30.12 mg/dL in the data set on Rattus norvegicus [2], “Dose-dependent effect” in the data set with Rattus norvegicus [3] and 26.87 mg/dL in the data set on Rattus norvegicus [5]. The minimal inhibitory concentration (MIC) in the data set with Penicillium chrysogenum, against Candida albicans, in the data set with Pseudomonas aeruginosa, against Bacillus subtilis, against Bacillus pumilus and with Staphylococcus aureus was 16 µg/mL (≈ 29.2 µM) throughout. The MIC worked out at 16 µg/mL (≈ 29.2 µM) in the data set on Aspergillus niger; 16 µg/mL (≈ 29.2 µM) with Aspergillus oryzae; 16 µg/mL (≈ 29.2 µM) in the data set on Micrococcus luteus; 32 µg/mL (≈ 58.4 µM) in the data set with Escherichia coli; 32 µg/mL (≈ 58.4 µM) in the data set on Proteus vulgaris; 16 µg/mL (≈ 29.2 µM) against Klebsiella pneumoniae. The MTD in data set [4] came to 2000 mg/kg. Besides, the EC50 with Artemia salina amounted to 26.8 µg/mL (≈ 49 µM).

Values taken from ChEMBL document CHEMBL2151038, “Synthesis, characterization and biological evaluation of some novel 2,4-thiazolidinediones as potential cytotoxic, antimicrobial and antihyperglycemic agents” (Bioorg Med Chem Lett, 2012).
